ChEMBL document CHEMBL1157864, “Synthesis of some novel 2-substituted-5-[isopropylthiazole] clubbed 1,2,4-triazole and 1,3,4-oxadiazoles as potential antimicrobial and antitubercular agents” (Eur J Med Chem, 2010)
Converted amounts (≈) assume the structure as drawn.

The molecules below were run on Candida tropicalis (assay: Antimicrobial activity against Candida tropicalis ATCC 1369 after 24 hrs by broth microdilution assay). Conditions: ATCC 1369, 24 h.
Format: functional
Procedure, shortened: (§1)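 Broth dilution MIC. Stock is 10 mg compound in 1 mL DMSO, serially diluted in Mueller–Hinton broth for bacteria or Sabouraud liquid medium for yeasts and mould. Tubes are inoculated at 10⁵ cfu/mL and incubated at 37 °C for 24 h. Controls are medium alone and medium with DMSO at matching dilutions. MIC is the lowest concentration giving complete growth inhibition.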

Compound	MIC [µg/mL]
COc1ccc(/C=N/n2c(S)nnc2-c2nc(C(C)C)cs2)cc1	62.5 (≈ 174 µM)
CC(C)c1csc(-c2nnc(S)n2/N=C/c2ccccc2O)n1	125 (≈ 362 µM)
CC(C)c1csc(-c2nnc(S)n2-c2ccccc2)n1	16 (≈ 52.9 µM)
CSc1nnc(-c2nc(C(C)C)cs2)n1-c1ccccc1	16 (≈ 50.6 µM)
OC(Cn1cncn1)(Cn1cncn1)c1ccc(F)cc1F [FLUCONAZOLE]	≤ 1

These molecules were tested on Staphylococcus aureus (assay: Antimicrobial activity against Staphylococcus aureus ATCC 11632 after 24 hrs by broth microdilution assay). Conditions: ATCC 11632, 24 h.
Format: functional
Procedure, shortened: as §1

Compound	MIC [µg/mL]
COc1ccc(/C=N/n2c(S)nnc2-c2nc(C(C)C)cs2)cc1	31.2 (≈ 86.9 µM)
CC(C)c1csc(-c2nnc(S)n2/N=C/c2ccccc2O)n1	250 (≈ 724 µM)
CC(C)c1csc(-c2nnc(S)n2-c2ccccc2)n1	16 (≈ 52.9 µM)
CSc1nnc(-c2nc(C(C)C)cs2)n1-c1ccccc1	16 (≈ 50.6 µM)
O=C(O)c1cn(C2CC2)c2cc(N3CCNCC3)c(F)cc2c1=O [CIPROFLOXACIN]	≤ 5
CCn1cc(C(=O)O)c(=O)c2cc(F)c(N3CCNCC3)cc21 [NORFLOXACIN]	5 (≈ 15.7 µM)

Each molecule was assayed on Escherichia coli (assay: Antimicrobial activity against Escherichia coli ATCC 10536 after 24 hrs by broth microdilution assay). Conditions: ATCC 10536, 24 h.
Format: functional
Procedure, shortened: as §1

Compound	MIC [µg/mL]
COc1ccc(/C=N/n2c(S)nnc2-c2nc(C(C)C)cs2)cc1	31.2 (≈ 86.9 µM)
CC(C)c1csc(-c2nnc(S)n2/N=C/c2ccccc2O)n1	250 (≈ 724 µM)
CC(C)c1csc(-c2nnc(S)n2-c2ccccc2)n1	16 (≈ 52.9 µM)
CSc1nnc(-c2nc(C(C)C)cs2)n1-c1ccccc1	62.5 (≈ 198 µM)
O=C(O)c1cn(C2CC2)c2cc(N3CCNCC3)c(F)cc2c1=O [CIPROFLOXACIN]	≤ 1
CCn1cc(C(=O)O)c(=O)c2cc(F)c(N3CCNCC3)cc21 [NORFLOXACIN]	≤ 1

What follows are molecules tested on Pseudomonas aeruginosa (assay: Antimicrobial activity against Pseudomonas aeruginosa ATCC 10145 after 24 hrs by broth microdilution assay). Conditions: ATCC 10145, 24 h.
Format: functional
Procedure, shortened: as §1

Compound	MIC [µg/mL]
COc1ccc(/C=N/n2c(S)nnc2-c2nc(C(C)C)cs2)cc1	31.2 (≈ 86.9 µM)
CC(C)c1csc(-c2nnc(S)n2/N=C/c2ccccc2O)n1	250 (≈ 724 µM)
CC(C)c1csc(-c2nnc(S)n2-c2ccccc2)n1	31.2 (≈ 103 µM)
CSc1nnc(-c2nc(C(C)C)cs2)n1-c1ccccc1	16 (≈ 50.6 µM)
O=C(O)c1cn(C2CC2)c2cc(N3CCNCC3)c(F)cc2c1=O [CIPROFLOXACIN]	5 (≈ 15.1 µM)
CCn1cc(C(=O)O)c(=O)c2cc(F)c(N3CCNCC3)cc21 [NORFLOXACIN]	5 (≈ 15.7 µM)

These molecules were tested on Saccharomyces cerevisiae (assay: Antimicrobial activity against Saccharomyces cerevisiae ATCC 9763 after 24 hrs by broth microdilution assay). Conditions: ATCC 9763, 24 h.
Format: functional
Procedure, shortened: as §1

Compound	MIC [µg/mL]
COc1ccc(/C=N/n2c(S)nnc2-c2nc(C(C)C)cs2)cc1	62.5 (≈ 174 µM)
CC(C)c1csc(-c2nnc(S)n2/N=C/c2ccccc2O)n1	125 (≈ 362 µM)
CC(C)c1csc(-c2nnc(S)n2-c2ccccc2)n1	8 (≈ 26.5 µM)
CSc1nnc(-c2nc(C(C)C)cs2)n1-c1ccccc1	16 (≈ 50.6 µM)
OC(Cn1cncn1)(Cn1cncn1)c1ccc(F)cc1F [FLUCONAZOLE]	≤ 1

These molecules were tested on Mycobacterium tuberculosis (assay: Antimycobacterial activity against Mycobacterium tuberculosis H37Rv after 21 days by broth dilution assay). Conditions: 504 h.
Format: functional
Procedure, shortened: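 Middlebrook 7H9 broth with 10% albumin-dextrose-catalase and 0.2% glycerol; frozen culture thawed, diluted to 10⁵ cfu/mL and used as inoculum. Compounds taken up in DMSO and diluted twice in broth, 1.3% DMSO final. Incubated at 37 °C. Growth judged by eye against drug-free and inoculum-free controls and isoniazid. MIC is the lowest concentration inhibiting ≥99% of the starting population.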

Compound	MIC [µg/mL]
COc1ccc(/C=N/n2c(S)nnc2-c2nc(C(C)C)cs2)cc1	31.2 (≈ 86.9 µM)
CC(C)c1csc(-c2nnc(S)n2/N=C/c2ccccc2O)n1	62.5 (≈ 181 µM)
CC(C)c1csc(-c2nnc(S)n2-c2ccccc2)n1	31.2 (≈ 103 µM)
CSc1nnc(-c2nc(C(C)C)cs2)n1-c1ccccc1	62.5 (≈ 198 µM)
NNC(=O)c1ccncc1 [ISONIAZID]	0.25 (≈ 1.82 µM)

What follows are molecules tested on Bacillus subtilis (assay: Antimicrobial activity against Bacillus subtilis ATCC 60511 after 24 hrs by broth microdilution assay). Conditions: ATCC 60511, 24 h.
Format: functional
Procedure, shortened: as §1

Compound	MIC [µg/mL]
COc1ccc(/C=N/n2c(S)nnc2-c2nc(C(C)C)cs2)cc1	31.2 (≈ 86.9 µM)
CC(C)c1csc(-c2nnc(S)n2/N=C/c2ccccc2O)n1	250 (≈ 724 µM)
CC(C)c1csc(-c2nnc(S)n2-c2ccccc2)n1	16 (≈ 52.9 µM)
CSc1nnc(-c2nc(C(C)C)cs2)n1-c1ccccc1	31.2 (≈ 98.8 µM)
O=C(O)c1cn(C2CC2)c2cc(N3CCNCC3)c(F)cc2c1=O [CIPROFLOXACIN]	≤ 1
CCn1cc(C(=O)O)c(=O)c2cc(F)c(N3CCNCC3)cc21 [NORFLOXACIN]	≤ 1

These molecules were tested on Klebsiella pneumoniae (assay: Antimicrobial activity against Klebsiella pneumoniae ATCC 10031 after 24 hrs by broth microdilution assay). Conditions: ATCC 10031, 24 h.
Format: functional
Procedure, shortened: as §1

Compound	MIC [µg/mL]
COc1ccc(/C=N/n2c(S)nnc2-c2nc(C(C)C)cs2)cc1	16 (≈ 44.5 µM)
CC(C)c1csc(-c2nnc(S)n2/N=C/c2ccccc2O)n1	250 (≈ 724 µM)
CC(C)c1csc(-c2nnc(S)n2-c2ccccc2)n1	31.2 (≈ 103 µM)
CSc1nnc(-c2nc(C(C)C)cs2)n1-c1ccccc1	31.2 (≈ 98.8 µM)
O=C(O)c1cn(C2CC2)c2cc(N3CCNCC3)c(F)cc2c1=O [CIPROFLOXACIN]	≤ 1
CCn1cc(C(=O)O)c(=O)c2cc(F)c(N3CCNCC3)cc21 [NORFLOXACIN]	≤ 1

What follows are molecules tested on Enterococcus faecalis (assay: Antimicrobial activity against Streptococcus faecalis ATCC 14506 after 24 hrs by broth microdilution assay). Conditions: ATCC 14506, 24 h.
Format: functional
Procedure, shortened: as §1

Compound	MIC [µg/mL]
COc1ccc(/C=N/n2c(S)nnc2-c2nc(C(C)C)cs2)cc1	31.2 (≈ 86.9 µM)
CC(C)c1csc(-c2nnc(S)n2/N=C/c2ccccc2O)n1	250 (≈ 724 µM)
CC(C)c1csc(-c2nnc(S)n2-c2ccccc2)n1	125 (≈ 413 µM)
CSc1nnc(-c2nc(C(C)C)cs2)n1-c1ccccc1	16 (≈ 50.6 µM)
O=C(O)c1cn(C2CC2)c2cc(N3CCNCC3)c(F)cc2c1=O [CIPROFLOXACIN]	≤ 5
CCn1cc(C(=O)O)c(=O)c2cc(F)c(N3CCNCC3)cc21 [NORFLOXACIN]	5 (≈ 15.7 µM)

Each molecule was assayed on Aspergillus niger (assay: Antimicrobial activity against Aspergillus niger ATCC 6275 after 24 hrs by broth microdilution assay). Conditions: ATCC 6275, 24 h.
Format: functional
Procedure, shortened: as §1

Compound	MIC [µg/mL]
COc1ccc(/C=N/n2c(S)nnc2-c2nc(C(C)C)cs2)cc1	62.5 (≈ 174 µM)
CC(C)c1csc(-c2nnc(S)n2/N=C/c2ccccc2O)n1	125 (≈ 362 µM)
CC(C)c1csc(-c2nnc(S)n2-c2ccccc2)n1	16 (≈ 52.9 µM)
CSc1nnc(-c2nc(C(C)C)cs2)n1-c1ccccc1	31.2 (≈ 98.8 µM)
OC(Cn1cncn1)(Cn1cncn1)c1ccc(F)cc1F [FLUCONAZOLE]	≤ 1
